The results in this text go back to ChEMBL document CHEMBL1123285, “Substituted 1-benzylimidazole-2-thiols as potent and orally active inhibitors of dopamine beta-hydroxylase” (J Med Chem, 1986).

Assay [1] has as its system Rattus norvegicus. As to the kind of experiment: In vivo evaluation ot the compound in spontaneously hypertensive rats for the mean arterial blood pressure. The assay is classed as functional. In short, it runs like this:
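Conscious SHR anesthetized with Brevital Na (10 mg/kg, iv) and femoral artery cannulated to a pressure transducer. After 1-h recovery, baseline MAP taken every 15 min for 1 h. Dosed 50 mg/kg ip unless noted, then MAP recorded every 15–30 min for 4 h. Value at 150 min postdose, mean ± SEM.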

The subject of assay [2] is Rattus norvegicus. As to the kind of experiment: DBH inhibitory activity was measured as dopamine levels in mesenteric artery at dose of 25 mg/kg, po. Type of assay: functional, organism-based. Further details: dose 25 mg/kg. In short, it runs like this: (§1)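 SHR (N = 5) dosed orally twice, about 18 h apart, with vehicle (5% PEG 400 in 1% methocel) or drug at the stated dose. Killed 2 h after the second dose. Mesenteric artery homogenized. Catecholamines measured by COMT methylation with [methyl-3H]-S-adenosylmethionine, chromatographic separation of methylated amines and scintillation counting. Mean ± SEM.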

Assay [3] deals with Rattus norvegicus. As to the kind of experiment: DBH inhibitory activity was measured as NE levels in mesenteric artery at dose of 100 mg/kg, po. Set-up: dose 100 mg/kg. Type of assay: functional, organism-based. The procedure, abridged: as §1
The nature of assay [4]: Ratio of dopamine to that of NE levels in mesenteric artery measured at 100 mg/kg po. The assay is classed as functional. In short, it runs like this: (§2)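 Spontaneously hypertensive rats (N = 5) got two oral doses about 18 h apart, either vehicle (5% PEG 400 in 1% methocel) or drug in vehicle, and were killed 2 h after the second dose. The mesenteric artery was homogenized. Dopamine and NE were measured by catechol O-methyltransferase methylation with [methyl-3H]-S-adenosylmethionine, then chromatographic separation and scintillation counting. Values are mean ± SEM.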

Assay [5] deals with Rattus norvegicus. As to the kind of experiment: DBH inhibitory activity was measured as NE levels in mesenteric artery at dose of 25 mg/kg, po. Type of assay: functional, organism-based. Further details: dose 25 mg/kg. In short, it runs like this: as §1
Assay [6] in a line: Ratio of dopamine to that of NE levels in mesenteric artery measured at 25 mg/kg po. Type of assay: functional. In short, it runs like this:
as §2

In assay [7] the test system is Rattus norvegicus. Nature of the assay: DBH inhibitory activity was measured as dopamine levels in mesenteric artery at dose of 100 mg/kg, po. The assay is classed as functional, organism-based. Further details: dose 100 mg/kg. The procedure, abridged: as §1
In assay [8] the test system is Rattus norvegicus. Nature of the assay: DBH inhibitory activity was measured as dopamine levels in mesenteric artery at dose of 25 mg/kg, po. Set-up: dose 25 mg/kg. Type of assay: functional, organism-based. In short, it runs like this:
as §1

Assay [9] is described as follows: In vivo evaluation ot the compound in spontaneously hypertensive rats for the catecholamine levels by taking the ratio of copamine to norepinephrine. Type of assay: functional. The procedure, abridged: as §2
The nature of assay [10]: Ratio of dopamine to that of NE levels in mesenteric artery measured at 50 mg/kg po. Type of assay: functional.
In assay [11] the test system is Rattus norvegicus. Nature of the assay: DBH inhibitory activity was measured as NE levels in mesenteric artery at dose of 50 mg/kg, po. The assay is classed as functional, organism-based. Further details: dose 50 mg/kg. In short, it runs like this:
as §1

Assay [12] addresses T1, Dopamine beta-hydroxylase (Bos taurus, UniProt P15101).
T1 sequence (P15101 whole entry): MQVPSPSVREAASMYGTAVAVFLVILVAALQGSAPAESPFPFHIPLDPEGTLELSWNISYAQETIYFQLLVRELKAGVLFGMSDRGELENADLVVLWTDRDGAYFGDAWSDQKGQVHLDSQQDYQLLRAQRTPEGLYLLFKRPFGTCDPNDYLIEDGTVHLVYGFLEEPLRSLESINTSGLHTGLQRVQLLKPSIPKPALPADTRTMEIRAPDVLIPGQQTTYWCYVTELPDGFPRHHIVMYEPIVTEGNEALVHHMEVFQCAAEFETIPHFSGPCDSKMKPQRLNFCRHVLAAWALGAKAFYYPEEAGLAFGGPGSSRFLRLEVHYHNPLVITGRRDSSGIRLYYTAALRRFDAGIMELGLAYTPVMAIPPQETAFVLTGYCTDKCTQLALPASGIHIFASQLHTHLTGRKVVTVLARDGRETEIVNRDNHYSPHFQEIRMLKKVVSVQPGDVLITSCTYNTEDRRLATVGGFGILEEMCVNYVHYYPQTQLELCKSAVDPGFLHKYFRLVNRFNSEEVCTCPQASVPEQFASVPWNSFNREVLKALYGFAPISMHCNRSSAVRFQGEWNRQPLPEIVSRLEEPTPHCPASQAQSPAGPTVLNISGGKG
Nature of the assay: Binding affinity towards Dopamine beta hydroxylase using tyramine substrate at pH 4.5 in the absence of fumarate. The procedure, abridged: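 Homogeneous bovine DBH (sp act. 30–42 U/mg at pH 5.0), tyramine as substrate, pH 4.5, no fumarate. Conditions: 50 mM sodium acetate, ionic strength 0.2, 200 μg/mL bovine catalase, 10 μM Cu²⁺, 10 mM ascorbic acid, 37 °C. Km apparent for tyramine 3.0 mM. Ki fitted with Cleland programs; mean ± SEM.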

Assay [13] in a line: In vivo evaluation ot the compound in spontaneously hypertensive rats for the catecholamine levels by taking the ratio of dopamine to norepinephrine. Type of assay: functional. The procedure, abridged:
as §1

Turning to `Oc1ccc(Cn2cc[nH]c2=S)cc1`, the MAP in [1] was 137 mmHg.
Turning to `Fc1cc(F)cc(Cn2cc[nH]c2=S)c1`, the MAP in assay [1] came to 105 mmHg. The Level in assay [2] was 0.765 µg of tissue; in [3], 3.05 µg of tissue; in [5], 4.94 µg of tissue; in assay [7] it was 1.06 µg of tissue; in [8] it was 0.3 µg of tissue; in assay [11], 4 µg of tissue. In addition, the Ratio in [4] is given as 0.378; in [6], 0.155; in assay [9] it was 0.208; in assay [10], 0.204. Further, the inhibition constant (Ki) (commonly the equilibrium dissociation constant of an inhibitor or competing ligand from its target) in assay [12] turned out to be 41 nM.
Compound `Oc1c(F)cc(Cn2cc[nH]c2=S)cc1F` returned an MAP in assay [1] of 137 mmHg. Moreover, in assay [13], the Ratio was 0.082. For the same compound, the Ki in assay [12] is 5.7 nM.
As for `CCCCc1ccc(C(=O)O)nc1` [FUSARIC ACID], in assay [10], the Ratio was determined as 0.109. Besides, the affinity in assay [12] corresponds to a Ki of 149 nM.
